By IC50 is commonly meant the midpoint of a concentration-inhibition curve. The term inhibition denotes the drop in the measured response relative to a control, in per cent.

The results in this text go back to ChEMBL document CHEMBL2401669, “Discovery and structure-activity relationships of ent-Kaurene diterpenoids as potent and selective 11β-HSD1 inhibitors: potential impact in diabetes” (Eur J Med Chem, 2013).

In experiment [1] the target is 11-beta-hydroxysteroid dehydrogenase 1 (Rattus norvegicus, UniProt P16232). Nature of the experiment: Inhibition of rat 11beta-HSD1.
11-beta-hydroxysteroid dehydrogenase 1 (Rattus norvegicus, UniProt P16232), sequence (P16232 whole entry): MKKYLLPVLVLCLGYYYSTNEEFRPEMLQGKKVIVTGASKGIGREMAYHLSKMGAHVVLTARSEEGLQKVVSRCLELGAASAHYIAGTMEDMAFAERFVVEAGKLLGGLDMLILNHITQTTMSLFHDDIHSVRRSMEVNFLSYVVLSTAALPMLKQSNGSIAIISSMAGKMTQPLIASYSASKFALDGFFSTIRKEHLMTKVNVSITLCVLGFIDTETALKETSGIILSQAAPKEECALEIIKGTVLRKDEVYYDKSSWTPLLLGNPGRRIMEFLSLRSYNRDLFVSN
In experiment [2] the target is T1, 11-beta-hydroxysteroid dehydrogenase 1 (Homo sapiens, UniProt P28845). Nature of the experiment: Inhibition of human 11beta-HSD1. Summed up:
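Scintillation proximity assay on microsomes from HEK-293 cells stably transfected with human 11β-HSD1. Microsomes were incubated with NADPH and [3H]cortisone. The [3H]cortisol formed was captured by a monoclonal antibody on protein A-coated SPA beads. Compounds were first screened at […]; those giving over 50% inhibition went on to full IC50 determination. Each value comes from at least two independent experiments, with duplicates or more at each concentration.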

In experiment [3] the target is 11-beta-hydroxysteroid dehydrogenase 1 (Mus musculus) (UniProt P50172). Nature of the experiment: Inhibition of mouse 11beta-HSD1 expressed in HEK293 cell microsomes assessed as inhibition of [3H]cortisone conversion to [3H]cortisol at 1 uM by scintillation proximity assay. As to conditions: Microsome. Summed up: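 Primary single-concentration screen in the SPA. Mouse 11β-HSD1 HEK-293 stable-transfectant microsomes are incubated with NADPH and [3H]cortisone, and [3H]cortisol is captured by antibody-coupled protein A SPA beads. Inhibitory ratio is the average of two determinations, with deviation from the average of 10% of the average value.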
11-beta-hydroxysteroid dehydrogenase 1 (Mus musculus), sequence (P50172 whole entry, looked up): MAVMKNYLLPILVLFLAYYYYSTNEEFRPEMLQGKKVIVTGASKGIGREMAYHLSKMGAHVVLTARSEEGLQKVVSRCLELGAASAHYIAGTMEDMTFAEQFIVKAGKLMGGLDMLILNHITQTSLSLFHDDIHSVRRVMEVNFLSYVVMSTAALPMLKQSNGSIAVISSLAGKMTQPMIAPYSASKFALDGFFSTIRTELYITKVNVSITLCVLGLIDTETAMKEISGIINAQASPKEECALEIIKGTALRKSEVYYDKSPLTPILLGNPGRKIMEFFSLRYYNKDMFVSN

In experiment [4] the target is T2, 11-beta-hydroxysteroid dehydrogenase type 2 (Homo sapiens, UniProt P80365).
T2 sequence (P80365 whole entry): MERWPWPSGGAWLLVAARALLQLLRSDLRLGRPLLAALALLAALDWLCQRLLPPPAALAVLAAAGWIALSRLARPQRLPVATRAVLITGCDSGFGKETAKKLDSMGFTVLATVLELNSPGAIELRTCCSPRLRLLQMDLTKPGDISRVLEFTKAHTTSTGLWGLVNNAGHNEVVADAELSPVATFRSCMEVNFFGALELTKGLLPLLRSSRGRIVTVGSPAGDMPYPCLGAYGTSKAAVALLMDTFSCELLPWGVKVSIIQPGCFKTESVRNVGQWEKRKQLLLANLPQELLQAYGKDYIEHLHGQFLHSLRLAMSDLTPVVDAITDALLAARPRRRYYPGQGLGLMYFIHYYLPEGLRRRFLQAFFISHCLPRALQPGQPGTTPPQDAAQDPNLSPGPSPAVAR
As to the kind of experiment: Inhibition of human 11beta-HSD2.

The species entered for the next experiment is Homo sapiens. As to the kind of experiment: selectivity ratio of IC50 for human 11beta-HSD2 to IC50 for human 11beta-HSD1. A digest of the protocol: (§1)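 Ratio of 11β-HSD2 IC50 to 11β-HSD1 IC50 for the same species (mouse or human). Both IC50s come from microsome-based scintillation proximity assays, averaged over at least two independent experiments with at least duplicate wells per concentration. Only compounds exceeding 50% inhibition in the primary screen were evaluated.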

The target of experiment [5] is T1, 11-beta-hydroxysteroid dehydrogenase 1. Nature of the experiment: Inhibition of human 11beta-HSD1 expressed in HEK293 cell microsomes assessed as inhibition of [3H]cortisone conversion to [3H]cortisol by scintillation proximity assay. Set-up: species or system Microsome. Summed up: (§2)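 Enzyme source: microsomal fraction from HEK-293 cells stably transfected with 11β-HSD1 (human or mouse), incubated with NADPH and [3H]cortisone. The [3H]cortisol product is captured by a monoclonal antibody on protein A-coated SPA beads. IC50 is averaged over at least two independent experiments, at least duplicate per concentration.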
(In general: Scintillation proximity formats need no separation of bound from free tracer.)

For experiment [6], the target named is 11-beta-hydroxysteroid dehydrogenase 1 (Mus musculus, UniProt P50172). As to the kind of experiment: Inhibition of mouse 11beta-HSD1 expressed in HEK293 cell microsomes assessed as inhibition of [3H]cortisone conversion to [3H]cortisol by scintillation proximity assay. Set-up: species or system Microsome. A digest of the protocol:
as §2

Experiment [7] concerns the target T3, 11-beta-hydroxysteroid dehydrogenase type 2 (Mus musculus, UniProt P51661).
T3 sequence (P51661 whole entry): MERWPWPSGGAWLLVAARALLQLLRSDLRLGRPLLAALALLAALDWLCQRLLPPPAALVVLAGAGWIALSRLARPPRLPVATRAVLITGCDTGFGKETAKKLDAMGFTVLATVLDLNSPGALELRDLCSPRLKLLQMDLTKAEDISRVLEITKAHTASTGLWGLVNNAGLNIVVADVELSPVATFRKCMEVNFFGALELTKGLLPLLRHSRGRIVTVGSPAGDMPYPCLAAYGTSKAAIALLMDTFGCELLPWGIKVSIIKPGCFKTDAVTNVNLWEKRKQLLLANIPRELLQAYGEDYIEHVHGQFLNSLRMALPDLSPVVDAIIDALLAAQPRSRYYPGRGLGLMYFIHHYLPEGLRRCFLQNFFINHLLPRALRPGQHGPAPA
Nature of the experiment: Inhibition of mouse 11beta-HSD2. Summed up:
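Scintillation proximity assay using microsomes containing mouse 11β-HSD2. IC50 is averaged over at least two independent experiments, with at least two replicates per concentration.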

The species entered for another experiment is Mus musculus. Nature of the experiment: Selectivity ratio of IC50 for mouse 11beta-HSD2 to IC50 for mouse 11beta-HSD1. A digest of the protocol:
as §1

T1 sequence (P28845 whole entry): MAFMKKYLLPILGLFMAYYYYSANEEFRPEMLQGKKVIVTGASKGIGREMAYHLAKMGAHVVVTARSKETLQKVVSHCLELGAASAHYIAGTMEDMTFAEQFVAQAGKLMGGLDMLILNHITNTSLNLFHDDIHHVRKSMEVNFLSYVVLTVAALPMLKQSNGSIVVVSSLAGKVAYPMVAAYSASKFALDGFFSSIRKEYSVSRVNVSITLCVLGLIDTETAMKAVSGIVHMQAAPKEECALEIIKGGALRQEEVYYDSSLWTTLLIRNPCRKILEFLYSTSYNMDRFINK
11-beta-hydroxysteroid dehydrogenase 1 (Mus musculus, UniProt P50172), sequence (P50172 whole entry): as the sequence (P50172 whole entry, looked up) above

Take `C[C@@H]1CC(n2c(=O)[nH]c3ccccc32)C[C@@H](C)N1C(=O)c1cc(Cl)c(N)c(Cl)c1` (stereo not given in full): the values for the IC50 in experiment [1] and in experiment [2] were 39 nM and 22 nM, respectively.
As for `C=C1C[C@@]23CC[C@@H]4[C@](C)(CO)CCC[C@@]4(C)[C@@H]2CC[C@H]1C3`, in experiment [3], the inhibition was 20.4%. The half-maximal inhibitory concentration (IC50) in experiment [4] was 10 µM; in experiment [5], 1420 nM; in experiment [6], 1550 nM; in experiment [7], more than 1000 µM. Besides, the Ratio IC50 in the experiment filed under Homo sapiens was 7; in the experiment filed under Mus musculus, more than 640.
Consider `C=C1[C@H]2CC[C@H]3[C@]4(C)CCC[C@@](C)(C(=O)O)[C@H]4CC[C@]3(C2)[C@H]1O`, for which, in experiment [3], the inhibition was 55.5%. For the same compound, the values for the IC50 in experiment [5], in experiment [6] and in experiment [7] were more than 1000 nM, 259 nM and more than 100 µM, respectively. In the experiment filed under Mus musculus, the Ratio IC50 is more than 387.
With `C[C@@]1(CO)CCC[C@]2(C)[C@@H]1CC[C@@]13C[C@H](CC[C@H]12)[C@@](O)(CO)C3`, the IC50 in [4] was more than 1000 µM; in experiment [5], 910 nM; in [6] it was 2810 nM; in experiment [7], more than 1000 µM. Also, the Ratio IC50 in the experiment listed under Homo sapiens is more than 1100; in the experiment filed under Mus musculus, more than 357.
Turning to `C=C1C[C@@]23CC[C@H]4[C@@](C)(CCC[C@@]4(C)C(=O)O)[C@@H]2CC[C@@H]1C3` [KAURENOIC ACID], the inhibition in [3] was found to be 82.4%. Moreover, the IC50 is 357 nM in [6] and 500 µM in experiment [7]. In addition, the Ratio IC50 in the experiment filed under Mus musculus came out at 1400.
Regarding `C[C@@]12CCC[C@@](C)(C(=O)O)[C@H]1CC[C@@]13C[C@H](CC[C@H]12)[C@@](O)(CO)C3`, the IC50 in experiment [4] is more than 1000 µM; in [5], 1240 nM; in [6] it was 3220 nM; in [7] it was more than 1000 µM. Further, the Ratio IC50 was more than 809 in the experiment filed under Homo sapiens and more than 311 in the experiment listed under Mus musculus.
